The results in this text go back to PubChem BioAssay AID651651 (Broad Institute, 2012).

Molecules are shown by their SMILES. Values without a mark were called inactive.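 How the source made its calls: active means signal-lowering compounds whose fitted half-effect concentration is no more than twice the top tested dose; inconclusive means flat curve with 30 to 70% inhibition, or poor fit; inactive means the rest.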

This test in a line: quencher artefacts in RAD54 branch migration readout – biochemical, Cy5 label, cherry-picked samples, artefact control for RAD54 inhibitor project, dose response (AID 651651). To be noted: Cy5 DNA fluorescence quench counter-screen; series mostly up to 50 µM; activity change, negative = inhibition: at the top concentration. In a few lines:
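Material: human RAD54 protein; quantity: 30 nM RAD54 in the enzyme mix; dosing: pinned compound dose series, 10 mM stock solutions; incubation: 60 min reaction at room temperature after substrate addition; measured by: fluorescence of the Cy5-labelled DNA substrate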
Consider `C[C@@H]1CN([C@H](C)CO)C(=O)c2cc(NC(=O)Nc3ccc4c(c3)OCO4)ccc2O[C@H]1CN(C)C(=O)Nc1cccc2ccccc12`, for which the “activity change, negative = inhibition” value was 0.117% [at 46 µM].

As for `COc1ccc(S(=O)(=O)N(C)C[C@@H]2Oc3ccc(NC(=O)Nc4c(C)noc4C)cc3CC(=O)N([C@@H](C)CO)C[C@@H]2C)cc1`, the “activity change, negative = inhibition” value was -4.66%.

Take `CO[C@@H]1CN(C)C(=O)c2cc(NC(C)=O)ccc2OC[C@H](C)N(Cc2ccccc2C(=O)O)C[C@@H]1C`: the “activity change, negative = inhibition” value was -1.33%.

As for `CO[C@@H]1CN(C)C(=O)c2ccc(NC(C)=O)cc2OC[C@@H](C)N(C(=O)c2ccccn2)C[C@H]1C`, the “activity change, negative = inhibition” value was -8.93% [at 46 µM].

With `O=C(NC1CCC1)[C@@H]1[C@@H](CO)[C@@H]2Cn3c(ccc(-c4ccc(F)cc4)c3=O)[C@@H]2N1Cc1ccccn1`, the “activity change, negative = inhibition” value was -5.69%.

On to `C[C@@H]1CN([C@@H](C)CO)C(=O)c2cc(NS(=O)(=O)c3cccs3)ccc2O[C@@H]1CN(C)C(=O)Nc1cccc2ccccc12`, for which the “activity change, negative = inhibition” value was 2.94%.

With `COc1ccc(CN(C)C[C@@H]2Oc3ccc(NC(=O)NC(C)C)cc3C(=O)N([C@@H](C)CO)C[C@H]2C)cc1`, the “activity change, negative = inhibition” value was 5.61%.

As to `COc1ccc(CN(C)C[C@@H]2Oc3ccc(NC(=O)Nc4ccc5c(c4)OCO5)cc3C(=O)N([C@@H](C)CO)C[C@H]2C)cc1`, the “activity change, negative = inhibition” value is -2.31%.

Consider `CS(=O)(=O)N1[C@@H]2Cn3c(ccc(C4=CCCCC4)c3=O)[C@H]1[C@@H](C(=O)N1CCOCC1)[C@@H]2CO`, for which the “activity change, negative = inhibition” value was -13.1%.

As to `COc1ccc(-c2ccc3c(c2)[C@H]2[C@H](CCN2C(=O)Cc2cccnc2)[C@H](CO)N3C)cc1`, the “activity change, negative = inhibition” value is -12.9%.

For the compound `Cc1noc(C)c1NC(=O)Nc1ccc2c(c1)C(=O)N([C@@H](C)CO)C[C@H](C)[C@@H](CN(C)S(C)(=O)=O)OCCCC[C@@H](C)O2`, the “activity change, negative = inhibition” value is 4.57% [at 46 µM].
